According to PMC9898131 (Nature chemical biology, 2022):

Molecular target: COQ8A^NΔ250 (Homo sapiens, UniProt Q8NI60)
Assay: Differential scanning fluorimetry
Type: binding
Conditions: 100 μM inhibitor, 10 μM COQ8A^NΔ250
How it was run: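 Recombinant COQ8A^NΔ250 purified on cobalt IMAC resin, exchanged into 20 mM HEPES pH 7.2, 300 mM NaCl, 10% glycerol, 5 mM BME. They were spun briefly, then kept 10 min at room temperature in the dark before melting.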

Sequence of COQ8A^NΔ250 (Q8NI60 251-647 limits assumed, stated change not applied): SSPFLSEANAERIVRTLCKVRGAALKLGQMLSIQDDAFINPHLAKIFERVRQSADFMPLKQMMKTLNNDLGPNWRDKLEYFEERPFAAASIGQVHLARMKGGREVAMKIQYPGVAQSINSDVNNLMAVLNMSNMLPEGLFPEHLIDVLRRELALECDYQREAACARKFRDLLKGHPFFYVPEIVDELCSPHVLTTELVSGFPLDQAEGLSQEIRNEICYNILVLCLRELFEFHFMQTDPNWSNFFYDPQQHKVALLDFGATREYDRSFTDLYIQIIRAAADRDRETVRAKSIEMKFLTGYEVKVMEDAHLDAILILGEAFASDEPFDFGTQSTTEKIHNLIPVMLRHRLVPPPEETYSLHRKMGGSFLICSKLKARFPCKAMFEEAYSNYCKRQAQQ

## C#Cc1cccc(Nc2ncnc3cc(OCCOC)c(OCCOC)cc23)c1 [erlotinib]
  COQ8A melting temperature increase (ΔTm): weak-binding control
